ChEMBL document CHEMBL2424630, “Synthesis and antioxidant evaluation of (S,S)- and (R,R)-secoisolariciresinol diglucosides (SDGs)” (Bioorg Med Chem Lett, 2013)
pEC50: −log10 of the molar value. Calls of active or inactive are those of the source. The rule behind the calls is not given here.

What was measured:
[1] = Ratio of ascorbic acid acid EC50 to compound EC50 for reduction of K3FeCN6
[2] = Ratio of alpha-tocopherol EC50 to compound EC50 for reduction of K3FeCN6; type: functional
[3] = Antioxidant activity assessed as reduction of K3FeCN6 at 1 to 500 uM by spectrophotometric analysis in presence of FeCl3; type: functional
In short: (§1)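 Reducing power: reduction of K3FeCN6 in the presence of FeCl3, read as absorbance of the ferric-ferrous complex. Response was linear over 1–100 μM, and the regression equation from that range gave EC50. Values are mean ± standard deviation, n = 3.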

[4] = Antioxidant activity assessed as peroxyl radical scavenging activity at 8 uM to 1 mM by fluorescence assay relative to trolox; type: functional
In short: (§2)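 ORAC assay: peroxyl radicals were generated by AAPH, and oxidation of fluorescein was measured. Results are expressed as Trolox equivalents, calculated from concentrations within the linear part of the calibration curve. Values are mean ± standard deviation, n = 3.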

[5] = Antioxidant activity assessed as reduction of K3FeCN6 by spectrophotometric analysis in presence of FeCl3; type: functional; in short: as §1
[6] = Antioxidant activity assessed as trolox equivalents of peroxyl radical scavenging activity by fluorescence assay; type: functional; in short: as §2
[7] = tested on: Radical scavenging activity; experiment: Antioxidant activity assessed as DPPH radical scavenging activity at 5 to 500 uM incubated for 20 mins under dark condition by spectrophotometric analysis; type: functional
[8] = Antioxidant activity assessed as hydroxyl radical scavenging activity at 8 uM to 1 mM by fluorescence assay relative to gallic acid; type: functional
In short: as §2, with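 “HORAC” for “ORAC”, “hydroxyl” for “peroxyl”, “generated from hydrogen peroxide” for “generated”, “Fenton reaction,” for “AAPH,”, “gallic acid” for “Trolox”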

[9] = tested on: Radical scavenging activity; experiment: Antioxidant activity assessed as DPPH radical scavenging activity incubated for 20 mins under dark condition by spectrophotometric analysis; type: functional
[10] = Antioxidant activity assessed as gallic acid equivalents of hydroxyl radical scavenging activity by fluorescence assay; type: functional
In short: as §2, with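 “HORAC” for “ORAC”, “hydroxyl” for “peroxyl”, “generated from hydrogen peroxide” for “generated”, “Fenton reaction,” for “AAPH,”, “gallic acid” for “Trolox”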

| pEC50 [9] | pEC50 [5] | SMILES | Ratio EC50 [1] | Ratio EC50 [2] | Activity [3] | fold change (FC) [4] | Activity [5] | Activity [6] [equiv] | Activity [7] | fold change (FC) [8] | Activity [10] [equiv] |
| --- | --- | --- | --- | --- | --- | --- | --- | --- | --- | --- | --- |
|  |  | COc1cc(C[C@H](CO[C@@H]2O[C@H](CO)[C@@H](O)[C@H](O)[C@H]2O)[C@@H](CO[C@@H]2O[C@H](CO)[C@@H](O)[C@H](O)[C@H]2O)Cc2ccc(O)c(OC)c2)ccc1O (stereo in doubt; form 2) | 3 | 3 | Active | 2 | Dose-dependent effect | 3.03 | Active | 2 |  |
| 3.36 | 2.95 | O=C1O[C@H]([C@@H](O)CO)C(O)=C1O [ASCORBIC ACID] |  |  | Active |  |  |  | Active |  |  |
| 3.91 | 3.48 | COc1cc(C[C@@H](CO[C@@H]2O[C@H](CO)[C@@H](O)[C@H](O)[C@H]2O)[C@H](CO[C@@H]2O[C@H](CO)[C@@H](O)[C@H](O)[C@H]2O)Cc2ccc(O)c(OC)c2)ccc1O | 3 | 3 | Active | 2 | Dose-dependent effect | 2.2 | Active | 2 |  |
| 3.80 | 3.53 | COc1cc(C[C@H](CO[C@@H]2O[C@H](CO)[C@@H](O)[C@H](O)[C@H]2O)[C@@H](CO[C@@H]2O[C@H](CO)[C@@H](O)[C@H](O)[C@H]2O)Cc2ccc(O)c(OC)c2)ccc1O (stereo in doubt; form 2) [(+)-SECOISOLARICIRESINOLDIGLUCOSIDE] |  |  |  |  |  |  |  |  |  |
| 4.08 | 3.56 | COc1cc(C[C@H](CO[C@@H]2O[C@H](CO)[C@@H](O)[C@H](O)[C@H]2O)[C@@H](CO[C@@H]2O[C@H](CO)[C@@H](O)[C@H](O)[C@H]2O)Cc2ccc(O)c(OC)c2)ccc1O (stereo in doubt; form 1) [(+)-SECOISOLARICIRESINOLDIGLUCOSIDE] |  |  |  |  |  |  |  |  |  |
|  |  | COc1cc(C[C@H](CO[C@@H]2O[C@H](CO)[C@@H](O)[C@H](O)[C@H]2O)[C@@H](CO[C@@H]2O[C@H](CO)[C@@H](O)[C@H](O)[C@H]2O)Cc2ccc(O)c(OC)c2)ccc1O (stereo in doubt; form 1) |  |  | Active | 2 | Dose-dependent effect | 2.55 | Active |  | 3.68 |
| 3.88 | 3.02 | Cc1c(C)c2c(c(C)c1O)CC[C@@](C)(CCC[C@H](C)CCC[C@H](C)CCCC(C)C)O2 [ALPHA-TOCOPHEROL] |  |  | Active |  |  |  | Active |  |  |
